Experimental data pooled from the literature.
Compare with care: the assays were run in different laboratories.
Effect on: cell growth or viability

Structure (SMILES)	cell line	assay	conditions	CC50
CCOP(=O)(OCC)[C@@H]1C[C@@H](n2cc(Cn3cnc4c(N)ncnc43)nn2)ON1C (racemic)	HEL	–	72 h	> 100 µM
Cc1nc2ccc(Cl)cn2c1C(=O)N1CCN(CCn2cc(C3CC3)nn2)CC1	HeLa	resazurin	–	> 100 µM
CCOP(=O)(OCC)[C@@H]1C[C@H](n2cc(Cn3cc(C)c(=O)[nH]c3=O)nn2)ON1C (racemic)	HEL	–	72 h	> 100 µM
O=c1[nH]c(=O)c2ncn(CCOCP(=O)(O)O)c2[nH]1	HEL	–	72 h	111 µM
Nc1nc(O)c2ncn(COC(CO)CO)c2n1	HEL	–	72 h	63 µM
CCOP(=O)(OCC)[C@@H]1C[C@H](n2cc(Cn3ccc(=O)[nH]c3=O)nn2)ON1C (racemic)	HEL	–	72 h	> 100 µM
Cc1ccn2c(C(=O)N3CCN(Cc4cn(-c5ccccc5Cl)nn4)CC3)c(C)nc2c1	HeLa	resazurin	–	> 100 µM
O=c1[nH]c(=O)c2ncn(C[C@@H](CO)OCP(=O)(O)O)c2[nH]1	HEL	–	72 h	> 300 µM
C[C@H](NC(=O)[C@]1(Cc2ccccc2)CCN1C(=O)OCc1ccccc1)C(=O)NC(C)(C)C	HEL	–	72 h	> 100 µM
Cc1nc2ccc(Cl)cn2c1C(=O)N1CCN(Cc2cn(-c3ccc(F)cc3)nn2)CC1	HeLa	resazurin	–	> 100 µM
COc1ccc(S(=O)(=O)ON=C2C=C(C)C(=O)C(C)=C2)cc1	HPAC	–	–	> 30 µM
